Drawing on ChEMBL document CHEMBL4308899, “Design, synthesis and QSAR study of 2'-hydroxy-4'-alkoxy chalcone derivatives that exert cytotoxic activity by the mitochondrial apoptotic pathway” (Bioorg Med Chem, 2019), this text covers IC50 and Activity for 13 molecules.

Structures are written as SMILES. pIC50: −log10 of the molar value. Calls of active or inactive are those of the source. No cut-off for these calls is given here.

Experiment [1] deals with PC-3. Put plainly: Antiproliferative activity against human PC3 cells after 48 hrs by CellTiter 96 AQueous one solution cell proliferation assay. Type of experiment: functional, cell-based. The settings on record: PC-3, 48 h. The essentials: (§1)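 Cells plated at 8000/well; test agents dissolved in DMSO and tested at 80, 8, 0.8, 0.08 and 0.008 μg/mL for 48 h at 37°C, 5% CO2. PC3 and CaSki were grown in RPMI-1640, MCF7 in Eagle's MEM, with 10% FBS and 2 mM glutamine. Podophyllotoxin served as positive control. Viability read by MTS-type reagent absorbance at 450 nm. Triplicates in three independent experiments; IC50 by regression.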

Experiment [2] in a line: Antiproliferative activity against human HF6 cells after 48 hrs by CellTiter 96 AQueous one solution cell proliferation assay. Type of experiment: functional, cell-based.
For experiment [3], the system named is Ca-Ski. Put plainly: Antiproliferative activity against human CaSki cells after 48 hrs by CellTiter 96 AQueous one solution cell proliferation assay. Type of experiment: functional, cell-based. The essentials: as §1
The test system of experiment [4] is MCF7. Put plainly: Antiproliferative activity against human MCF7 cells after 48 hrs by CellTiter 96 AQueous one solution cell proliferation assay. Type of experiment: functional, cell-based. The settings on record: MCF7, 48 h. The essentials:
as §1

For experiment [5], the system named is BJ. The experiment can be described thus: Cytotoxicity against human BJ cells after 48 hrs by CellTiter 96 AQueous one solution cell proliferation assay. Type of experiment: cell-based.
Experiment [6] has as its system PC-3. The experiment can be described thus: Cell cycle arrest in human PC3 cells assessed as accumulation at sub-G1 phase at 0.12 uM after 48 hrs by RNAse/propidium iodide staining-based flow cytometric analysis (reference value: 0.00%). The experiment is classed as functional.
Experiment [7] deals with PC-3. The experiment can be described thus: Cell cycle arrest in human PC3 cells assessed as accumulation at G1 phase at 0.12 uM after 48 hrs by RNAse/propidium iodide staining-based flow cytometric analysis (reference value: 55.6%). Type of experiment: functional. For orientation: A flow cytometer gives signals particle by particle.
Experiment [8] deals with PC-3. Put plainly: Cell cycle arrest in human PC3 cells assessed as accumulation at S phase at 0.12 uM after 48 hrs by RNAse/propidium iodide staining-based flow cytometric analysis (reference value: 19.7%). The experiment is classed as functional.
For experiment [9], the system named is PC-3. Put plainly: Cell cycle arrest in human PC3 cells assessed as accumulation at G2/M phase at 0.12 uM after 48 hrs by RNAse/propidium iodide staining-based flow cytometric analysis (reference value: 24.9%). Type of experiment: functional.
Experiment [10] concerns PC-3. The experiment can be described thus: Induction of apoptosis in human PC3 cells assessed as chromatin condensation at 0.005 uM after 48 hrs by acridine orange/ethidium bromide staining-based epifluorescence microscopic analysis. The experiment is classed as functional, cell-based. A digest of the protocol: (§2)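 PC3 cells, 25000 per well in 24-well plates, treated 48 h; H2O2 30 min served as apoptosis control, boiling at 95°C for 10 sec as necrosis control. Cells then exposed to acridine orange/ethidium bromide (100 μg/mL each) and examined by fluorescence microscopy. Scored by nuclear morphology: chromatin condensation, orange condensed chromatin (late apoptosis), apoptotic bodies.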

The test system of experiment [11] is PC-3. Put plainly: Induction of apoptosis in human PC3 cells assessed as plasma membrane blebbing at 0.005 uM after 48 hrs by acridine orange/ethidium bromide staining-based epifluorescence microscopic analysis. Type of experiment: functional, cell-based. The essentials:
as §2

Experiment [12] concerns PC-3. Put plainly: Induction of apoptosis in human PC3 cells assessed as formation of apoptotic bodies at 0.005 uM after 48 hrs by acridine orange/ethidium bromide staining-based epifluorescence microscopic analysis. The experiment is classed as functional, cell-based. A digest of the protocol: as §2
Experiment [13] relates to PC-3. The experiment can be described thus: Cell cycle arrest in human PC3 cells assessed as accumulation at sub-G1 phase at 8.2 uM after 48 hrs by RNAse/propidium iodide staining-based flow cytometric analysis (reference value: 0.00%). Type of experiment: functional.
The test system of experiment [14] is PC-3. Put plainly: Cell cycle arrest in human PC3 cells assessed as accumulation at G1 phase at 8.2 uM after 48 hrs by RNAse/propidium iodide staining-based flow cytometric analysis (reference value: 55.6%). Type of experiment: functional.
The test system of experiment [15] is PC-3. The experiment can be described thus: Cell cycle arrest in human PC3 cells assessed as accumulation at S phase at 8.2 uM after 48 hrs by RNAse/propidium iodide staining-based flow cytometric analysis (reference value: 19.7%). Type of experiment: functional.
Experiment [16] concerns PC-3. Put plainly: Cell cycle arrest in human PC3 cells assessed as accumulation at G2/M phase at 8.2 uM after 48 hrs by RNAse/propidium iodide staining-based flow cytometric analysis (reference value: 24.9%). The experiment is classed as functional.
The test system of experiment [17] is PC-3. The experiment can be described thus: Induction of apoptosis in human PC3 cells assessed as chromatin condensation at IC50 after 48 hrs by acridine orange/ethidium bromide staining-based epifluorescence microscopic analysis. Type of experiment: functional, cell-based.
Experiment [18] concerns PC-3. The experiment can be described thus: Induction of apoptosis in human PC3 cells assessed as plasma membrane blebbing at IC50 after 48 hrs by acridine orange/ethidium bromide staining-based epifluorescence microscopic analysis. Type of experiment: functional, cell-based.
In experiment [19] the test system is PC-3. The experiment can be described thus: Induction of apoptosis in human PC3 cells assessed as formation of apoptotic bodies at IC50 after 48 hrs by acridine orange/ethidium bromide staining-based epifluorescence microscopic analysis. The experiment is classed as functional, cell-based.
In experiment [20] the test system is PC-3. The experiment can be described thus: Induction of apoptosis in human PC3 cells assessed as down regulation of Bcl2 mRNA expression after 48 hrs by RT-PCR analysis. Type of experiment: functional, cell-based. The essentials: (§3)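 PC3 cells (1.25×10^5) were treated 48 h, then RNA was isolated. Bcl-2 and Bax mRNA were measured by RT-PCR with GAPDH as internal control.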

In experiment [21] the test system is PC-3. The experiment can be described thus: Induction of apoptosis in human PC3 cells assessed as upregulation of Bax mRNA expression after 48 hrs by RT-PCR analysis. Type of experiment: functional, cell-based. The essentials:
as §3

The subject of experiment [22] is PC-3. Put plainly: Induction of apoptosis in human PC3 cells assessed as increase in caspase 3/7 activity by Caspase 3/7-Glo luminescence assay. Type of experiment: functional, cell-based. A digest of the protocol:
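PC3 cells (8000) were treated, and caspase-3/7 activity was then read by Caspase-Glo 3/7 luminescence. Results are relative luminescence units versus untreated control; paclitaxel was included as a comparator.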

The test system of experiment [23] is PC-3. The experiment can be described thus: Cell cycle arrest in human PC3 cells assessed as accumulation at sub-G1 phase at 11.81 uM after 48 hrs by RNAse/propidium iodide staining-based flow cytometric analysis (reference value: 0.00%). Type of experiment: functional.
The test system of experiment [24] is PC-3. Put plainly: Cell cycle arrest in human PC3 cells assessed as accumulation at G1 phase at 11.81 uM after 48 hrs by RNAse/propidium iodide staining-based flow cytometric analysis (reference value: 55.6%). The experiment is classed as functional.
Experiment [25] has as its system PC-3. The experiment can be described thus: Cell cycle arrest in human PC3 cells assessed as accumulation at S phase at 11.81 uM after 48 hrs by RNAse/propidium iodide staining-based flow cytometric analysis (reference value: 19.7%). Type of experiment: functional.
Experiment [26] deals with PC-3. The experiment can be described thus: Cell cycle arrest in human PC3 cells assessed as accumulation at G2/M phase at 11.81 uM after 48 hrs by RNAse/propidium iodide staining-based flow cytometric analysis (reference value: 24.9%). The experiment is classed as functional.
Experiment [27] concerns PC-3. The experiment can be described thus: Cell cycle arrest in human PC3 cells assessed as accumulation at sub-G1 phase at 13.75 uM after 48 hrs by RNAse/propidium iodide staining-based flow cytometric analysis (reference value: 0.00%). Type of experiment: functional.
For experiment [28], the system named is PC-3. Put plainly: Cell cycle arrest in human PC3 cells assessed as accumulation at G1 phase at 13.75 uM after 48 hrs by RNAse/propidium iodide staining-based flow cytometric analysis (reference value: 55.6%). Type of experiment: functional.
The subject of experiment [29] is PC-3. The experiment can be described thus: Cell cycle arrest in human PC3 cells assessed as accumulation at S phase at 13.75 uM after 48 hrs by RNAse/propidium iodide staining-based flow cytometric analysis (reference value: 19.7%). The experiment is classed as functional.
Experiment [30] relates to PC-3. The experiment can be described thus: Cell cycle arrest in human PC3 cells assessed as accumulation at G2/M phase at 13.75 uM after 48 hrs by RNAse/propidium iodide staining-based flow cytometric analysis (reference value: 24.9%). Type of experiment: functional.
Experiment [31] has as its system PC-3. Put plainly: Antiproliferative activity against human PC3 cells after 72 hrs by CyQuant dye-based assay. The experiment is classed as functional, cell-based. The settings on record: PC-3, 72 h.

On to `COc1cc(O)c(C(=O)/C=C/c2ccccc2)cc1Br`, for which the pIC50 in experiment [1] is less than 4.30; in [2], 4.41; in [3], less than 4.30; in experiment [4], less than 4.30.

As to `COc1cc([C@@H]2c3cc4c(cc3[C@H](O)[C@H]3COC(=O)[C@H]23)OCO4)cc(OC)c1OC` [PODOFILOX], the pIC50 in experiment [5] is 5.30; in experiment [1], 6.92; in experiment [2] it was 7.43; in experiment [3], 6.52; in [4], 6.55. Moreover, the Activity in [6] is 35.6%; in experiment [7], 8.31%; in experiment [8], 9.82%; in experiment [9] it was 47%. For the same molecule, the result in [10], in [11] and in [12] was Active.

Turning to `COc1ccc(C(=O)/C=C/c2ccccc2)c(O)c1I`, the pIC50 is 4.47 in [1], less than 4.30 in experiment [2], less than 4.30 in experiment [3] and less than 4.30 in experiment [4].

For `COc1ccc(C(=O)CCc2ccccc2)c(O)c1`, the pIC50 in [1], in [2], in experiment [3] and in [4] was less than 4.30 in each case.

With `CCOc1ccc(C(=O)/C=C/c2ccccc2)c(O)c1`, the pIC50 in experiment [5] is 3.68; in experiment [1] it was 5.09; in experiment [4], less than 4.30. For the same molecule, the Activity in [13] was found to be 17.9%; in experiment [14], 24.3%; in experiment [15] it was 7.69%; in experiment [16], 50.1%. Besides, the outcome in [17], in experiment [18], in experiment [19], in experiment [20], in experiment [21] and in experiment [22] was Active.

With `COc1ccc(C(=O)/C=C/c2ccccc2)c(O)c1`, the pIC50 was 3.62 in experiment [5], 4.93 in [1], less than 4.30 in experiment [2] and less than 4.30 in experiment [4]. The Activity in experiment [23] came out at 13.6%; in experiment [24], 46.8%; in experiment [25], 16%; in experiment [26], 27.1%. The outcome in experiment [17], in experiment [18], in [19], in experiment [20], in experiment [21] and in experiment [22] was Active.

`COc1cc(O)c(C(=O)/C=C/c2ccccc2)cc1I`: the pIC50 in [1], in [2], in experiment [3] and in experiment [4] was less than 4.30 throughout.

With `O=C(/C=C/c1ccccc1)c1ccc(O)cc1O` [2',4'-DIHYDROXYCHALCONE], the negative-log IC50 (pIC50) in experiment [5] was 3.58; in [1], 4.86; in experiment [4], less than 4.30. In addition, the Activity turned out to be 16.3% in experiment [27], 32.2% in experiment [28], 10.7% in experiment [29] and 40.8% in experiment [30]. Besides, the result in experiment [17], in [18], in experiment [19], in experiment [20], in experiment [21] and in experiment [22] was Active.

With `CC(=O)Oc1ccc(C(=O)/C=C/c2ccccc2)c(O)c1`, the pIC50 is 4.67 in experiment [5]; 5.00 in experiment [1]; less than 4.30 in experiment [2]; less than 4.30 in experiment [3]; less than 4.30 in [4].

For `O=C(/C=C/c1ccccc1)c1ccc(OCc2ccccc2)cc1O`, the results for the pIC50 in [1], in experiment [3] and in experiment [4] were 4.46, less than 4.30 and less than 4.30, respectively.

In the case of `CCCOc1ccc(C(=O)/C=C/c2ccccc2)c(O)c1`, the pIC50 in [5] was 4.80; in experiment [1] it was 5.09; in [3] it was less than 4.30; in experiment [4], less than 4.30.

As to `O=C(/C=C/c1ccccc1O)c1ccccc1O`, the pIC50 in experiment [31] is 4.99.

As for `COc1ccc(C(=O)/C=C/c2ccccc2)c(O)c1Br`, the pIC50 in [1] was 4.32; in [2], less than 4.30; in experiment [3], less than 4.30; in experiment [4], less than 4.30.

By pIC50 is commonly meant the IC50 on a negative log10 scale, so that one unit is a factor of ten. Low values mean a high IC50, high ones a low IC50.
